Assay results as given in ChEMBL document CHEMBL3784976 (J Med Chem, 2016).
Converted amounts (≈) assume the structure as drawn. The source made the active and inactive calls. The calls are words filed in the database; no cut-off is given here.

Legend:
[1] = biological target: Cannabinoid receptor 1 (Homo sapiens) (UniProt P21554); assay: Displacement of [3H]CP-55940 from human recombinant CB1 receptor expressed in CHO cells assessed as remaining radioligand binding at 10 uM after 120 mins by scintillation counting method relative to control; assay type: cell-based
Chain of Cannabinoid receptor 1 (Homo sapiens) (P21554 whole entry): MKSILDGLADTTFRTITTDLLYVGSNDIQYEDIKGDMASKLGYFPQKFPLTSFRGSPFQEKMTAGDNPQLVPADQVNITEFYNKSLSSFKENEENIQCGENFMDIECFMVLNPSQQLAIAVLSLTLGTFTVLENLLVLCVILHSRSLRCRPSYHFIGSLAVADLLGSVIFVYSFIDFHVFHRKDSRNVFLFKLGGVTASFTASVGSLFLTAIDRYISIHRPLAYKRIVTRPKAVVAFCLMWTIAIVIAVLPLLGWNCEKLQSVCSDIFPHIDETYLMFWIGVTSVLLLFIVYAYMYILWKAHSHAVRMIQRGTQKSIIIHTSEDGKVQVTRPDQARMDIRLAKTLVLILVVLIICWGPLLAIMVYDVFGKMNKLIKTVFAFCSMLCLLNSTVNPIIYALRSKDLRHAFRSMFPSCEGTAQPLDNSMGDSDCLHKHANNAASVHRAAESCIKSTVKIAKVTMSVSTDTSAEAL

Rattus norvegicus [2] = organism: Rattus norvegicus; assay: Displacement of [3H]nitrendipine from L-type calcium channel dihydropyridine binding site in rat cerebral cortex assessed as remaining radioligand binding at 10 uM after 90 mins by scintillation counting method relative to control; assay type: tissue-based
[3] = biological target: Muscarinic acetylcholine receptor M4 (Homo sapiens) (UniProt P08173); assay: Displacement of [3H]4-DAMP from human recombinant muscarinic M4 receptor expressed in CHO cells assessed as remaining radioligand binding at 10 uM after 60 mins by scintillation counting method relative to control; assay type: cell-based
Chain of Muscarinic acetylcholine receptor M4 (Homo sapiens) (P08173 whole entry): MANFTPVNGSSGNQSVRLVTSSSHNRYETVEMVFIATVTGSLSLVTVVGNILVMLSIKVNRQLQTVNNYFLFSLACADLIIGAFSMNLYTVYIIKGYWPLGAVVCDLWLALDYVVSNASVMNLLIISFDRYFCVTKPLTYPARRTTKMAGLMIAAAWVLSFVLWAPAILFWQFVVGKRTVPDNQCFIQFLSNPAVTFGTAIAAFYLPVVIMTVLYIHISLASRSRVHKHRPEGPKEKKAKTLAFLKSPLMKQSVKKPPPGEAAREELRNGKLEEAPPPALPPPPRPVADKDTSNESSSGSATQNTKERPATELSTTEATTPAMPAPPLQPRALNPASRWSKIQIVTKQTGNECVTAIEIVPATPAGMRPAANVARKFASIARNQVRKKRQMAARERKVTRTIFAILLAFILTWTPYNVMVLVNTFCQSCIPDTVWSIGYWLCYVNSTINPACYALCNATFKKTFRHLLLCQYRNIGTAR

[4] = Apparent intrinsic clearance in rat liver microsomes; assay type: ADME; conditions: read-out: CLH(app)
[5] = Tmax in rat at 30 mg/kg, po; assay type: ADME, organism-based; conditions: in vivo
How it was run: (§1)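 Rats dosed orally at 30 mg/kg, or 10 mg/kg for one analogue, in 1% Tween 80/2% HPMC/97% water with methanesulfonic acid, pH 2.2.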

[6] = Cmax in rat at 30 mg/kg, po; assay type: ADME, organism-based; set-up: dose 30 mg/kg, route oral; conditions: in vivo
How it was run: (§2)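 Rat oral PK at 30 mg/kg (10 mg/kg for one analogue) in 1% Tween 80/2% HPMC/97% water with methanesulfonic acid, pH 2.2.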

Rattus norvegicus [7] = organism: Rattus norvegicus; assay: Antagonist activity at rat TRPV3 assessed as inhibition of 2-APB-induced Ca2+ influx up to 10 uM preincubated for 2.5 mins followed by 2-APB addition measured for 1 min by luminescence assay
[8] = Solubility of compound in pH 7.4 phosphate buffered saline; assay type: physicochemical
Homo sapiens = organism: Homo sapiens; assay: Binding affinity to human delta 2-type opioid receptor assessed as remaining radioligand binding at 10 uM by radioligand displacement assay relative to control
[9] = AUC (infinity) in rat at 30 mg/kg, po; assay type: ADME, organism-based; set-up: dose 30 mg/kg, time infinity, route oral; conditions: in vivo; how it was run: as §2
[10] = biological target: Kappa-type opioid receptor (Rattus norvegicus) (UniProt P34975); assay: Displacement of [3H]U-69593 from rat recombinant kappa opioid receptor expressed in CHO cells assessed as remaining radioligand binding at 10 uM after 60 mins by scintillation counting method relative to control; assay type: cell-based
[11] = Half life in rat at 30 mg/kg, po; assay type: ADME, organism-based; conditions: in vivo; how it was run: as §1
Rattus norvegicus [12] = assay: In vivo inhibition of TRPA1 in Harlan Sprague-Dawley rat model of AITC-induced flinching assessed as unbound plasma concentration based IC90; assay type: functional
How it was run: (§3)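 Rats were given vehicle (2% HPMC/1% Tween-80) or compound orally at 1, 3, 10 or 30 mg/kg. After 1 h, 0.1% AITC was injected into one left ventral hind paw, and nocifensive flinching was recorded over the first minute. Unbound plasma concentration was measured at 1 h, n = 8 per dose. In vivo IC50/IC90 came from the exposure–response relationship across individual animals.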

[13] = biological target: Transient receptor potential cation channel subfamily A member 1 (Rattus norvegicus, UniProt Q6RI86); assay: Antagonist activity at rat TRPA1 expressed in tetracycline-inducible T-REx expression system transfected CHO cells assessed as inhibition of hypo osmolarity buffer-induced 45Ca2+ uptake preincubated for 10 mins followed by hypo osmolarity buffer addition measured after 3 mins by TopCount microplate scintillator counting method; assay type: cell-based
Chain of Transient receptor potential cation channel subfamily A member 1 (Rattus norvegicus, UniProt Q6RI86) (Q6RI86 whole entry): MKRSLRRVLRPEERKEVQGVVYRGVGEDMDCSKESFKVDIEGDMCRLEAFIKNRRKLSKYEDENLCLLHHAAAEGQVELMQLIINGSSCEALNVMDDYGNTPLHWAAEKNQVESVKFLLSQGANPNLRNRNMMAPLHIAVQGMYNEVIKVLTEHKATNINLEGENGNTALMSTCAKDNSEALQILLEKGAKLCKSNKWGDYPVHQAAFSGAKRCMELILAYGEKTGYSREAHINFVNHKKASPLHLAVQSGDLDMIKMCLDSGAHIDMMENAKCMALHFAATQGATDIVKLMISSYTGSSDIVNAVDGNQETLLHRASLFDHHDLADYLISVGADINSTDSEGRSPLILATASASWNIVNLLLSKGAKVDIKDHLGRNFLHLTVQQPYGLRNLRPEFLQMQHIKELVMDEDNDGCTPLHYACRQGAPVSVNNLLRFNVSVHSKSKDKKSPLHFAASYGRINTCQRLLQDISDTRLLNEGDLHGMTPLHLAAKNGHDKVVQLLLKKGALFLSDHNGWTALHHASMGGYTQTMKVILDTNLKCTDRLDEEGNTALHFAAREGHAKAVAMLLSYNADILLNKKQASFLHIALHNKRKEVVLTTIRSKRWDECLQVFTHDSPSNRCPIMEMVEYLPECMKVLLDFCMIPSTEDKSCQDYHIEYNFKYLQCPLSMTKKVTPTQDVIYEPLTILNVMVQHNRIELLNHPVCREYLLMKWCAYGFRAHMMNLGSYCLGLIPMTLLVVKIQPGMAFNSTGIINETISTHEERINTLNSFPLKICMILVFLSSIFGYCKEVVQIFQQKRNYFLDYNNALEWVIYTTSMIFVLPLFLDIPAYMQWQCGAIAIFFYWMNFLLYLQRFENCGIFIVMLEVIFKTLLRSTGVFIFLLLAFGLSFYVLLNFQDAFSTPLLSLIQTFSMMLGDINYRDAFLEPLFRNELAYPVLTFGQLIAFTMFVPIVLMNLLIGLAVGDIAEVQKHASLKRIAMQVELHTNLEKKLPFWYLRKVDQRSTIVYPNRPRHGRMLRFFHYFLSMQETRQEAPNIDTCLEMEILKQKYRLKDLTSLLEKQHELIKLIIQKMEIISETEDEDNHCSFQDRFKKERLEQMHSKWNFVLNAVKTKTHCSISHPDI
How it was run: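 Compound given 10 min at RT in Ham's F12/15 mM HEPES/0.1% BSA, final 2.0 nM–40 μM (1:3 steps); then hypo-osmolar buffer (final 100 mOsmol) with 45Ca2+ (final 10 μCi/mL), 3 min at RT. Cells washed three times in PBS/0.1 mg/mL BSA, then scintillation counted. Hypotonic uptake = 100%, 300 mOsmol/L buffer = 0%. POC fitted to a four-parameter curve for IC50.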

Plasma = assay: Unbound plasma concentration in Harlan Sprague-Dawley rat model of AITC-induced flinching at 3 mg/kg, po at 1 hr; assay type: ADME, organism-based; conditions: in vivo; how it was run: as §3
Rattus norvegicus [14] = organism: Rattus norvegicus; assay: Displacement of [35S]TBPS from GABA gated chloride channel in rat cerebral cortex assessed as remaining radioligand binding at 10 uM after 120 mins by scintillation counting method relative to control; assay type: tissue-based
[15] = biological target: Transient receptor potential cation channel subfamily A member 1 (Homo sapiens, UniProt O75762); assay: Agonist activity at human TRPA1 expressed in tetracycline-inducible T-REx expression system transfected CHO cells by 45Ca2+ uptake assay; assay type: cell-based
Chain of Transient receptor potential cation channel subfamily A member 1 (Homo sapiens, UniProt O75762) (O75762 whole entry): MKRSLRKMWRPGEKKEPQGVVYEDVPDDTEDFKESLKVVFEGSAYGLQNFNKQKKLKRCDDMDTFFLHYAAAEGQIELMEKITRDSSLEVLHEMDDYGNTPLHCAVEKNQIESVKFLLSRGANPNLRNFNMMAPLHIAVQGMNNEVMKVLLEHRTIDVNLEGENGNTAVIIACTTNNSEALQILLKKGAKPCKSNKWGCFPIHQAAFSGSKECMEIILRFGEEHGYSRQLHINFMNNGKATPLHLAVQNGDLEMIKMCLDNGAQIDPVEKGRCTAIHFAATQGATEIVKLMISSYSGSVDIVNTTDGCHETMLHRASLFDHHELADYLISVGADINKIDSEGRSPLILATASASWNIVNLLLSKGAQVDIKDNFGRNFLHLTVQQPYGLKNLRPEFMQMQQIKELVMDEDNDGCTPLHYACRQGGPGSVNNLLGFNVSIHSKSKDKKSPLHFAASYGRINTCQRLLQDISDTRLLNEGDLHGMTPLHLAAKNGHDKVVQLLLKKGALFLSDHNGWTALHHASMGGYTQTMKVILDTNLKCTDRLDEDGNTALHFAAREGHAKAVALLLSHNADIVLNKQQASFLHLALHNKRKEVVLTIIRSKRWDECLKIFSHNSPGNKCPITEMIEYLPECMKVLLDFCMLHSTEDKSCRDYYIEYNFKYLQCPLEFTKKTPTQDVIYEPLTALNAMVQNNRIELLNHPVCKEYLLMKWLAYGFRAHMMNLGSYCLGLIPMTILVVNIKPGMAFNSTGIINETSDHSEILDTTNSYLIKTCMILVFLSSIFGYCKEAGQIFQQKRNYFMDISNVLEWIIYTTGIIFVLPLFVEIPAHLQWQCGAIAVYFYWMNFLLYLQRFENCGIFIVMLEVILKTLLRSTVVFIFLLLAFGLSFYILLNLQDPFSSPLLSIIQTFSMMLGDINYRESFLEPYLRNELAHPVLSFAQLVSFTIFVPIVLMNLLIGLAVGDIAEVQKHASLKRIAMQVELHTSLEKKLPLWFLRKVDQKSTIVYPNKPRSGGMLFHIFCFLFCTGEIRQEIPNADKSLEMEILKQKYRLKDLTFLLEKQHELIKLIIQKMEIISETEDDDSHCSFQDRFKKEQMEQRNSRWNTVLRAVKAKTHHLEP

[16] = biological target: Histamine H1 receptor (Homo sapiens) (UniProt P35367); assay: Displacement of [3H]pyrilamine from human recombinant histamine H1 receptor expressed in HEK293 cells assessed as remaining radioligand binding at 10 uM after 60 mins by scintillation counting method relative to control; assay type: cell-based
Chain of Histamine H1 receptor (Homo sapiens) (P35367 whole entry): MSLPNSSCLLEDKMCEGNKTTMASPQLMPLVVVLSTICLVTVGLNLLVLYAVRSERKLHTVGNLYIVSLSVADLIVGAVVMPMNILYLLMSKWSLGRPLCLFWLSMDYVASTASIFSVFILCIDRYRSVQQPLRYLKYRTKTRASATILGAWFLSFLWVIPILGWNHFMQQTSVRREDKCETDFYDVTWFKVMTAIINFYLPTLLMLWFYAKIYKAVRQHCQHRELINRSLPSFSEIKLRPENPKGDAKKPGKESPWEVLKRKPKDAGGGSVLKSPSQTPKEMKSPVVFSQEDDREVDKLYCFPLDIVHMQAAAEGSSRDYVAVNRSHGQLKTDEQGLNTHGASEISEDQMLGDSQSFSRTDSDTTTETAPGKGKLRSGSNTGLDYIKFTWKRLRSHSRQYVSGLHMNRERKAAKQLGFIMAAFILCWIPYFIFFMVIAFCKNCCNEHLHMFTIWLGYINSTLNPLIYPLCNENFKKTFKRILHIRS

[17] = Oral bioavailability in rat at 30 mg/kg; assay type: ADME, organism-based; conditions: in vivo; how it was run: as §1
Cytochrome P450 2D6 = Cytochrome P450 2D6 (Homo sapiens, UniProt P10635); assay: Inhibition of CYP2D6 in human liver microsomes using dextromethorphan as substrate by LC-MS/MS analysis in presence of NADPH; assay type: ADME
Chain of Cytochrome P450 2D6 (P10635 whole entry): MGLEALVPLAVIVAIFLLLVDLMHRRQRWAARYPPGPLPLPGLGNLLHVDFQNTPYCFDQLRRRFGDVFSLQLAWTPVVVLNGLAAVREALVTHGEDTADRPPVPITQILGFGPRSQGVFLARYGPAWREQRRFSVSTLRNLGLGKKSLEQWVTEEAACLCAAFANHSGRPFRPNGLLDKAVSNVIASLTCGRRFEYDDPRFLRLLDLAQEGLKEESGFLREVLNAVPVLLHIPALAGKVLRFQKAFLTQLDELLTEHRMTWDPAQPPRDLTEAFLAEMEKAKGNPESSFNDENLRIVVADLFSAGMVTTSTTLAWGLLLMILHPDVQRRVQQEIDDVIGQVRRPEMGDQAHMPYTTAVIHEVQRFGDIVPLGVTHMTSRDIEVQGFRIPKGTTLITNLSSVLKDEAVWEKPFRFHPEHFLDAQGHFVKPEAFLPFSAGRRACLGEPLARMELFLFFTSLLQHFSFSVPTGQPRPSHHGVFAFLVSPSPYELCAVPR

[18] = Solubility of compound in simulated intestinal fluid; assay type: ADME
[19] = Ratio of fCmax in rat at 30 mg/kg, po to IC50 for rat TRPA1 expressed in tetracycline-inducible T-REx expression system transfected CHO cells by 45Ca2+ uptake assay
[20] = biological target: Mu-type opioid receptor (Homo sapiens) (UniProt P35372); assay: Displacement of [3H]DAMGO from human recombinant mu opioid receptor expressed in HEK293 cells assessed as remaining radioligand binding at 10 uM after 120 mins by scintillation counting method relative to control; assay type: cell-based
[21] = Ratio of unbound plasma concentration in Harlan Sprague-Dawley rat model of AITC-induced flinching at 1 mg/kg, po to IC50 for rat TRPA1 expressed in tetracycline-inducible T-REx expression system transfected CHO cells by 45Ca2+ uptake assay; assay type: ADME, organism-based; conditions: in vivo
How it was run: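 Rats dosed orally at 1, 3, 10 or 30 mg/kg in 2% HPMC/1% Tween-80 vehicle. After 1 h, unbound plasma concentration measured (n = 8 per dose), intraplantar AITC (0.1%) given and flinching scored over the first minute. Unbound concentration divided by in vitro rat TRPA1 45Ca2+ IC50.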

[22] = biological target: Alpha-1A adrenergic receptor (Homo sapiens) (UniProt P35348); assay: Displacement of [3H]prazosin from human recombinant adrenergic alpha1A expressed in CHO cells assessed as remaining radioligand binding at 10 uM after 60 mins by scintillation counting method relative to control; assay type: cell-based
Chain of Alpha-1A adrenergic receptor (Homo sapiens) (P35348 whole entry): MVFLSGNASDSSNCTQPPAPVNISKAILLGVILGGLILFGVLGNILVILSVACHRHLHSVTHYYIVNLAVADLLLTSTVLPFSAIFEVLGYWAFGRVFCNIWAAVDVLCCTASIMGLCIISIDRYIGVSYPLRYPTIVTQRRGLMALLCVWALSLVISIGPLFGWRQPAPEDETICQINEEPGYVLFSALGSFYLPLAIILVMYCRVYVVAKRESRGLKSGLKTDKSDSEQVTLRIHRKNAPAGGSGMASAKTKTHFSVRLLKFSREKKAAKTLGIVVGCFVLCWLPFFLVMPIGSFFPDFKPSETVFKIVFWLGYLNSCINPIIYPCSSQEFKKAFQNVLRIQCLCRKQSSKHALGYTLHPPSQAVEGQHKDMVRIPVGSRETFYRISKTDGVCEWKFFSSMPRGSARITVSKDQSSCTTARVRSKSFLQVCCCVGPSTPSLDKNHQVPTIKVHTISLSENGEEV

[23] = biological target: C-X-C chemokine receptor type 2 (Homo sapiens) (UniProt P25025); assay: Displacement of [125I]IL-8 from human recombinant CXCR2 expressed in HEK293 cells assessed as remaining radioligand binding at 10 uM after 60 mins by scintillation counting method relative to control; assay type: cell-based
Chain of C-X-C chemokine receptor type 2 (Homo sapiens) (P25025 whole entry): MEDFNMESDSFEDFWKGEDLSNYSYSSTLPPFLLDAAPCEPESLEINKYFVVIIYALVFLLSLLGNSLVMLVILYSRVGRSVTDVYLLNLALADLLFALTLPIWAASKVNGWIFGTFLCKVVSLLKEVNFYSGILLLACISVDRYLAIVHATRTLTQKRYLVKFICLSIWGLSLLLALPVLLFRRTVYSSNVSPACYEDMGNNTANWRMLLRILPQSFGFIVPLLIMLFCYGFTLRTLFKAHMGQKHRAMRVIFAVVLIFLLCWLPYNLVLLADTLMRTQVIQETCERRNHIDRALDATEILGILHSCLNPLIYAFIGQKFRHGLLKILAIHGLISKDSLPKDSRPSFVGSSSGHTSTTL

[24] = biological target: Adenosine receptor A3 (Homo sapiens) (UniProt P0DMS8); assay: Displacement of [125I]AB-MECA from human recombinant adenosine A3 receptor expressed in HEK293 cells assessed as remaining radioligand binding at 10 uM after 120 mins by scintillation counting method relative to control; assay type: cell-based
MDR1 (human) = assay: Efflux ratio of apparent permeability from basolateral to apical side over apical to basolateral side in MDCK cells expressing human MDR1 after 120 mins by LC-MS/MS analysis; assay type: ADME, cell-based, Canis lupus familiaris; conditions: dog
How it was run: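 Efflux ratio taken as Papp B→A / Papp A→B, measured in MDR1-transfected MDCK cells against MDCK vector-control cells.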

Activity [1]: > 77% | Activity (Rattus norvegicus [2]): > 77% | Activity [3]: > 77% | microsomal CLint [4]: 41 µL/min/mg | Tmax [5]: 0.8 h | Cmax [6]: 7.5 µM | inhibition (Rattus norvegicus [7]): inactive | solubility [8]: 226 µM (≈ 83.8 µg/mL) | Activity (Homo sapiens): > 77% | AUC(0-inf) [9]: 19.8 µM·h | Activity [10]: > 77% | half-life [11]: 2.8 h | IC90 (Rattus norvegicus [12]): 1.7 µM | IC50 [13]: 0.01 µM | Cp(f) (Plasma): 0.19 µM | Activity (Rattus norvegicus [14]): > 77% | EC50 [15]: > 40 µM | Activity [16]: > 77% | bioavailability [17]: 60% | IC50 (Cytochrome P450 2D6): > 27 µM | solubility [18]: 248 µM (≈ 92 µg/mL) | Activity [20]: > 77% | Ratio [21]: 0.72 | Activity [22]: > 77% | Activity [23]: > 77% | Activity [24]: > 77% | efflux ratio at 2 h (MDR1 (human)): 1.3
SMILES: Cn1cnc2ncn(Cc3nc(CCc4ccc(Cl)cc4)no3)c(=O)c21
Ratio [19]: 31
